# Laboratory results taken from ChEMBL document CHEMBL1177763, “Synthesis and biological activity of glycosyl-1H-1,2,3-triazoles” (Bioorg Med Chem Lett, 2010).
# Active and inactive are the calls of the source. The calls are words filed in the database; no cut-off is given here.
# Columns and labels:
# Beta-galactosidase = Beta-galactosidase (Escherichia coli, UniProt Q8VNN2); assay: Inhibition of Escherichia coli beta-galactosidase
# [1] = target: Alpha-galactosidase (Coffea arabica) (UniProt Q42656); assay: Inhibition of green coffee bean alpha-galactosidase at 1 mM
# Sequence of Alpha-galactosidase (Coffea arabica) (Q42656 16-378 limits assumed): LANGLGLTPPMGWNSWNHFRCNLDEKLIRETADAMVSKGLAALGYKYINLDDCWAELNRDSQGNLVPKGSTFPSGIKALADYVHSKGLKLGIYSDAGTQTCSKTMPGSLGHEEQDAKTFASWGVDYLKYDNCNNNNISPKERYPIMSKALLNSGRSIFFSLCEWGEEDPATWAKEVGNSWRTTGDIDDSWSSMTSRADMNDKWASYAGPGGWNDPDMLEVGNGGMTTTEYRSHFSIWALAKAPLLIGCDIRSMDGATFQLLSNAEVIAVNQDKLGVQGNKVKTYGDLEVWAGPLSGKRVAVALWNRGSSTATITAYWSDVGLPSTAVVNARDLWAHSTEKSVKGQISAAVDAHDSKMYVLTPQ
# [2] = target: T1, Beta-galactosidase (Aspergillus oryzae) (UniProt Q2U7N3); assay: Inhibition of Aspergillus oryzae beta-galactosidase at 1 mM
# T1 sequence (whole entry): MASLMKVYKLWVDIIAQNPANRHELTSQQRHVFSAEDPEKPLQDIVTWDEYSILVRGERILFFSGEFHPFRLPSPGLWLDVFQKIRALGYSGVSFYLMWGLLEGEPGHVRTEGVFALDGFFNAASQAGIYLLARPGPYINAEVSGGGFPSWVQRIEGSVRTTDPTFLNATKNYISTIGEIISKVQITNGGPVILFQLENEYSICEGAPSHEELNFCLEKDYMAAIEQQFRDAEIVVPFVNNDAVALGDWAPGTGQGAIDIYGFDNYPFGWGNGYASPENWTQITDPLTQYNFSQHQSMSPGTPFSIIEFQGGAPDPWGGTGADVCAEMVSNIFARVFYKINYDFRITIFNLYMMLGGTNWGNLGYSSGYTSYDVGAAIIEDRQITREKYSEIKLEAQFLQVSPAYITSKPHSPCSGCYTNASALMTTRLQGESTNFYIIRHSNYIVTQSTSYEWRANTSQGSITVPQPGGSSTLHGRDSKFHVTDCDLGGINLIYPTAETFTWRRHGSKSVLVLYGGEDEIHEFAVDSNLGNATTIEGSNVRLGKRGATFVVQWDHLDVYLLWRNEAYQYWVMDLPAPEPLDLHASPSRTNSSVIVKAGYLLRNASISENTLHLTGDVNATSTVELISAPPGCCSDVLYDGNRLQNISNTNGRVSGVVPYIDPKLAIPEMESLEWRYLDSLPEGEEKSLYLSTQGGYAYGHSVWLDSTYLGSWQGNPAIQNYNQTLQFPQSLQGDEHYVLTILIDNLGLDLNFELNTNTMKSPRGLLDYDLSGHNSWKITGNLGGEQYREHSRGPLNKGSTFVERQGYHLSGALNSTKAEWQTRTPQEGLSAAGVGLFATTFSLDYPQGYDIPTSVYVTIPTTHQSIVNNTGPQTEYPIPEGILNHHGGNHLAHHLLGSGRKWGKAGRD
# [3] = target: Beta-galactosidase (Escherichia coli) (UniProt Q8VNN2); assay: Inhibition of Escherichia coli beta-galactosidase at 1 mM
# Sequence of Beta-galactosidase (Escherichia coli) (Q8VNN2 whole entry, looked up): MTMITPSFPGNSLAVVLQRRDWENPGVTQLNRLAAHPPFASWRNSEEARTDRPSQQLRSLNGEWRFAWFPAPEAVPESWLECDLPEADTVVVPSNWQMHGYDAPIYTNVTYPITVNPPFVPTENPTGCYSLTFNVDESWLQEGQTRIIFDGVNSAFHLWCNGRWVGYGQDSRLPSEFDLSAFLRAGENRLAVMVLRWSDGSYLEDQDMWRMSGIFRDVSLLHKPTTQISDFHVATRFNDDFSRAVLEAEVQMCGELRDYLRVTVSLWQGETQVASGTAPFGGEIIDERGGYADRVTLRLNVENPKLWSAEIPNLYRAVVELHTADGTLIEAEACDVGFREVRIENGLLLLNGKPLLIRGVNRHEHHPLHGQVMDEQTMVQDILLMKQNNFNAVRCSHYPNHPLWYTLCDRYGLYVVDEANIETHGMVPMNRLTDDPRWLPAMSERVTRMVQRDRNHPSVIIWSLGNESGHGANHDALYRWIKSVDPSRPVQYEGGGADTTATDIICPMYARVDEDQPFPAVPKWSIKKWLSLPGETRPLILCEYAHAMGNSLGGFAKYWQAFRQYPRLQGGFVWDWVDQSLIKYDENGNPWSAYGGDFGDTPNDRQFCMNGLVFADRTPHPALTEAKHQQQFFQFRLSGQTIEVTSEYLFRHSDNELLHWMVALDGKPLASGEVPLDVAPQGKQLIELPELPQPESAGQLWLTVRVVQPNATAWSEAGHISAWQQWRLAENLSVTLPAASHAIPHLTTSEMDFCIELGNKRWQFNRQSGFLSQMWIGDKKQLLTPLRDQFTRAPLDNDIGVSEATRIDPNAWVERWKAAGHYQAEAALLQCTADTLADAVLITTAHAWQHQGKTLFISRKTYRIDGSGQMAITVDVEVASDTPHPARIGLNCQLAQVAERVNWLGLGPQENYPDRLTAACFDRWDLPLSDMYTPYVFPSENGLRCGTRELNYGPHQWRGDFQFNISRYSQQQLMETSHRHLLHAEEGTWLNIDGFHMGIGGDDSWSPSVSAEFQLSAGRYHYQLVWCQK
# Saccharomyces cerevisiae = assay: Inhibition of yeast alpha-glucosidase at 1 mM
# [4] = target: T2, Early activation antigen CD69 (Homo sapiens, UniProt Q07108); assay: Binding affinity to rhodamine-labeled human CD69 receptor after 2 hrs by fluorescence assay
# T2 sequence (Q07108 whole entry): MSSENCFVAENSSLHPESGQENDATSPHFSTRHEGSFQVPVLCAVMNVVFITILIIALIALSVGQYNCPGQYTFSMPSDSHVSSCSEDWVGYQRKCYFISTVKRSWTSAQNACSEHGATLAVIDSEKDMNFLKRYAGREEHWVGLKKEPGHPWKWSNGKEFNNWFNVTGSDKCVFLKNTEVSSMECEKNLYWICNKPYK
# Summary of the method: (§1)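 Competitive displacement assay: the compound's ability to displace a high-affinity receptor ligand was measured on rat NKR-P1A and human CD69 activating receptors. Affinity was expressed relative to free N-acetyl-D-glucosamine as the reference ligand.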
# [5] = target: T3, Killer cell lectin-like receptor subfamily B member 1A (Rattus norvegicus, UniProt P27471); assay: Binding affinity to fluorescein-labeled rat NKR-P1A after 2 hrs by fluorescence assay
# T3 sequence (P27471 whole entry): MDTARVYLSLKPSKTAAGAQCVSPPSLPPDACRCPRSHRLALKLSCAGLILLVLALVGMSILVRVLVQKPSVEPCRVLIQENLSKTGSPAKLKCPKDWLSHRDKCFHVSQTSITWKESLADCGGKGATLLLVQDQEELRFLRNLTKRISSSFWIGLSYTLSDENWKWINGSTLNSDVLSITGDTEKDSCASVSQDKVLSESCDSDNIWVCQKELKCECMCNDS
# Summary of the method: as §1
# Prunus dulcis = assay: Inhibition of sweet almond beta-glucosidase at 1 mM
# Aspergillus oryzae = assay: Inhibition of Aspergillus oryzae CCF 1066 beta-N-acetylglucosaminidase at 2 mM
# Penicillium oxalicum = assay: Inhibition of Penicillium oxalicum CCF 1959 beta-N-acetylglucosaminidase at 2 mM
# Talaromyces flavus = assay: Inhibition of Talaromyces flavus CCF 2686 beta-N-acetylglucosaminidase at 2 mM
# Penicillium pittii = assay: Inhibition of Penicillium pittii CCF 2277 beta-N-acetylglucosaminidase at 2 mM
# Sequence of Beta-galactosidase (Q8VNN2 whole entry): as the sequence (Q8VNN2 whole entry, looked up) above
smiles,measurement,setting,value
OC[C@H]1O[C@@H](n2cc(-c3ccccc3)nn2)[C@H](O)[C@@H](O)[C@@H]1O,Ki,Beta-galactosidase,330 µM
OC[C@H]1O[C@H](n2ccnn2)[C@H](O)[C@@H](O)[C@H]1O,inhibition,[1],inactive
OC[C@H]1O[C@@H](n2ccnn2)[C@H](O)[C@@H](O)[C@H]1O,inhibition,[2],inactive
same,inhibition,[3],inactive
OC[C@H]1O[C@H](n2ccnn2)[C@H](O)[C@@H](O)[C@@H]1O,inhibition,Saccharomyces cerevisiae,inactive
CC(=O)N[C@@H]1[C@@H](O)[C@H](O)[C@@H](CO)O[C@H]1O [N-ACETYLGLUCOSAMINE],IC50,[4],126 µM
same,IC50,[5],2 µM
OC[C@H]1O[C@@H](n2ccnn2)[C@H](O)[C@@H](O)[C@@H]1O,inhibition,Prunus dulcis,inactive
CC(=O)N[C@@H]1[C@@H](O)[C@H](O)[C@@H](CO)O[C@H]1n1ccnn1,inhibition,Aspergillus oryzae,inactive
same,inhibition,Penicillium oxalicum,inactive
same,inhibition,Talaromyces flavus,inactive
same,inhibition,Penicillium pittii,inactive
same,IC50,[4],3.98 µM
same,IC50,[5],0.0631 µM
